Source: ChEMBL document CHEMBL4196009, “Novel vitexin-inspired scaffold against leukemia” (Eur J Med Chem, 2018)
Activity calls are given as the source filed them. The rule behind the calls is not given here.

Legend:
Homo sapiens [1] = organism: Homo sapiens; test: Inhibition of RNA polymerase 2 C-terminal domain phosphorylation at Ser2 residue in human KOPN8 cells at 0.5 uM after 24 hrs by Western blot analysis; type: cell-based
Procedure, shortened: (§1)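 KOPN-8 cells were exposed to compound for 3 h and 24 h, with or without N-acetylcysteine added to a parallel set as antioxidant. Lysates were analysed by Western blot for cleaved PARP, Mcl-1, Ser-2-phosphorylated RNAPII CTD, cMyc, total Rb and pRb. Signals were compared against controls for dose-dependent change.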

SEM cells = test: Antiproliferative activity against human SEM cells after 72 hrs by CelTiter-Glo assay; type: functional, cell-based
KOPN-8 [2] = test: Effect on c-Myc expression in human KOPN8 cells at 0.5 uM after 3 hrs by Western blot analysis relative to control; type: functional
KOPN-8 [3] = test: Antiproliferative activity against human KOPN8 cells after 72 hrs by CelTiter-Glo assay; type: functional, cell-based; details: KOPN-8, 72 h
Homo sapiens [4] = organism: Homo sapiens; test: Inhibition of RNA polymerase 2 C-terminal domain phosphorylation at Ser2 residue in human KOPN8 cells at 0.5 uM pre-treated with NAC for 1 hr and measured after 24 hrs by Western blot analysis relative to control; type: cell-based; procedure, shortened: as §1
MDA-MB-231 [5] = test: Cell cycle arrest in human MDA-MB-231 cells assessed as accumulation at G2/M phase at 5 uM after 24 hrs by propidium iodide staining-based flow cytometry (reference value: 9.38%); type: functional
KOPN-8 [6] = test: Induction of apoptosis in human KOPN8 cells assessed as effect on Mcl-1 level at 0.5 uM after 24 hrs by Western blot analysis relative to control; type: functional
KOPN-8 [7] = test: Induction of apoptosis in human KOPN8 cells assessed as effect on Mcl-1 level at 0.5 uM pre-treated with NAC for 1 hr and measured after 24 hrs by Western blot analysis relative to control; type: functional
[8] = molecular target: T1, Retinoblastoma-associated protein (Homo sapiens) (UniProt P06400); test: Inhibition of Rb phosphorylation in human KOPN8 cells assessed as ratio of phosphorylated Rb to total Rb levels at 0.5 uM after 3 hrs by Western blot analysis relative to control; type: cell-based
T1 sequence (whole entry): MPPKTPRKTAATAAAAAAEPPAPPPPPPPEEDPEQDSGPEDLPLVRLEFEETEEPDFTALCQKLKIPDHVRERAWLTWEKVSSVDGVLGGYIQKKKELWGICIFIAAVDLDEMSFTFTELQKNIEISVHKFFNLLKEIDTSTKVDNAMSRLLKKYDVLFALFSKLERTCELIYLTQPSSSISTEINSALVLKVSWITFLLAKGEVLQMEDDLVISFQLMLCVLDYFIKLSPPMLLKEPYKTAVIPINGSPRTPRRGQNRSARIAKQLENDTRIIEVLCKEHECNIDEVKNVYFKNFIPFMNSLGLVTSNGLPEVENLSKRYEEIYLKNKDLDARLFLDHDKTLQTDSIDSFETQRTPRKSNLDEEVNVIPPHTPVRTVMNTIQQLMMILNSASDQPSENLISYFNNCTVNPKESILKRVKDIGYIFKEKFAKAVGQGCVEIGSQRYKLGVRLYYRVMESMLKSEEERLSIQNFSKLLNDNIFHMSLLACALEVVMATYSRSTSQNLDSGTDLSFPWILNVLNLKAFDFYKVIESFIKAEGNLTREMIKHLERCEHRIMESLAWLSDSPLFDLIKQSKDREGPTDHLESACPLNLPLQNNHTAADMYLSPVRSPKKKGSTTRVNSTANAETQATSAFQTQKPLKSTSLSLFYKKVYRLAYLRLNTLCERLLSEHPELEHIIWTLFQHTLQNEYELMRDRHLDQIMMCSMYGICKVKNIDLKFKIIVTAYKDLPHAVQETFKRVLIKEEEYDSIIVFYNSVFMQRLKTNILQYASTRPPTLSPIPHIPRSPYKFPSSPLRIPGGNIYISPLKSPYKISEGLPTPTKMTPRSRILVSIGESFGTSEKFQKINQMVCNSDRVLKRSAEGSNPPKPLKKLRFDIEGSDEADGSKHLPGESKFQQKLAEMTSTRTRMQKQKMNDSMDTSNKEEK
Procedure, shortened: (§2)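 KOPN-8 pre-B ALL cells were treated for 3 h and 24 h, with or without N-acetyl cysteine added to a parallel set of cells as an antioxidant/ROS quencher. Lysates were analysed by Western blot for phosphorylated Rb and total Rb. The same blots also probed PARP cleavage, Mcl-1, Ser-2-phosphorylated RNAPII CTD and cMyc.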

[9] = molecular target: T1, Retinoblastoma-associated protein (Homo sapiens); test: Inhibition of Rb phosphorylation in human KOPN8 cells assessed as ratio of phosphorylated Rb to total Rb levels at 0.5 uM pre-treated with NAC for 1 hr and measured after 3 hrs by Western blot analysis relative to control; type: cell-based; procedure, shortened: as §2
Homo sapiens [10] = organism: Homo sapiens; test: Inhibition of RNA polymerase 2 C-terminal domain phosphorylation at Ser2 residue in human KOPN8 cells at 0.5 uM after 3 hrs by Western blot analysis relative to control; type: cell-based; procedure, shortened: as §1
HepG2 = test: Antiproliferative activity against human HepG2 cells after 72 hrs by CelTiter-Glo assay; type: functional, cell-based; details: HepG2, 72 h
KOPN-8 [11] = test: Effect on c-Myc expression in human KOPN8 cells at 0.5 uM after 24 hrs by Western blot analysis relative to control; type: functional
SUP-B15 = test: Antiproliferative activity against human SUP-B15 cells after 72 hrs by CelTiter-Glo assay; type: functional, cell-based; details: SUP-B15, 72 h
MDA-MB-231 [12] = test: Cell cycle arrest in human MDA-MB-231 cells assessed as accumulation at S phase at 5 uM after 24 hrs by propidium iodide staining-based flow cytometry (reference value: 20.15%); type: functional
KOPN-8 [13] = test: Induction of apoptosis in human KOPN8 cells assessed as effect on Mcl-1 level at 0.5 uM pre-treated with NAC for 1 hr and measured after 3 hrs by Western blot analysis relative to control; type: functional
KOPN-8 [14] = test: Effect on c-Myc expression in human KOPN8 cells at 0.5 uM pre-treated with NAC for 1 hr and measured after 24 hrs by Western blot analysis relative to control; type: functional
UoC-B1 = test: Antiproliferative activity against human UOCB1 cells after 72 hrs by CelTiter-Glo assay; type: functional, cell-based; details: UoC-B1, 72 h
KOPN-8 [15] = test: Induction of apoptosis in human KOPN8 cells assessed as upregulation of cleaved PARP level at 0.5 uM after 3 to 24 hrs by Western blot analysis; type: functional, cell-based; procedure, shortened: as §1
KOPN-8 [16] = test: Induction of apoptosis in human KOPN8 cells assessed as upregulation of cleaved PARP level at 0.5 uM pre-treated with NAC for 1 hr and measured after 3 to 24 hrs by Western blot analysis; type: functional, cell-based; procedure, shortened: as §1
[17] = molecular target: T1, Retinoblastoma-associated protein (Homo sapiens); test: Inhibition of Rb phosphorylation in human KOPN8 cells assessed as ratio of phosphorylated Rb to total Rb levels at 0.5 uM after 24 hrs by Western blot analysis relative to control; type: cell-based; procedure, shortened: as §1
Homo sapiens [18] = organism: Homo sapiens; test: Inhibition of RNA polymerase 2 C-terminal domain phosphorylation at Ser2 residue in human KOPN8 cells at 0.5 uM pre-treated with NAC for 1 hr and measured after 3 hrs by Western blot analysis relative to control; type: cell-based; procedure, shortened: as §1
BJ = test: Antiproliferative activity against human BJ cells after 72 hrs by CelTiter-Glo assay; type: cell-based
MDA-MB-231 [19] = test: Cell cycle arrest in human MDA-MB-231 cells assessed as accumulation at G0/G1 phase at 5 uM after 24 hrs by propidium iodide staining-based flow cytometry (reference value: 70.47%); type: functional
[20] = molecular target: T1, Retinoblastoma-associated protein (Homo sapiens); test: Inhibition of Rb phosphorylation in human KOPN8 cells assessed as ratio of phosphorylated Rb to total Rb levels at 0.5 uM pre-treated with NAC for 1 hr and measured after 24 hrs by Western blot analysis relative to control; type: cell-based; procedure, shortened: as §2
KOPN-8 [21] = test: Induction of apoptosis in human KOPN8 cells assessed as effect on Mcl-1 level at 0.5 uM after 3 hrs by Western blot analysis relative to control; type: functional
KOPN-8 [22] = test: Effect on c-Myc expression in human KOPN8 cells at 0.5 uM pre-treated with NAC for 1 hr and measured after 3 hrs by Western blot analysis relative to control; type: functional

In the case of `CN1CC[C@H](c2c(O)cc(O)c3c(=O)cc(-c4ccccc4Cl)oc23)[C@H](O)C1` [ALVOCIDIB], the fold change (FC) (Homo sapiens [1]) is reported as 0, the EC50 (SEM cells) is reported as 204 nM and the “fold change (FC)” value (KOPN-8 [2]) is reported as 0.2. The EC50 (KOPN-8 [3]) was 193 nM, the fold change (FC) (Homo sapiens [4]) was 0 and the Activity (MDA-MB-231 [5]) was 16.47%. The “fold change (FC)” value (KOPN-8 [6]) was 0, the “fold change (FC)” value (KOPN-8 [7]) was 0 and the fold change (FC) [8] was 0.9. It also gave a fold change (FC) [9] of 1.1, a fold change (FC) (Homo sapiens [10]) of 0.4 and an EC50 (HepG2) of 146 nM. The “fold change (FC)” value (KOPN-8 [11]) was 0, the EC50 (SUP-B15) was greater than 86200 nM and the Activity (MDA-MB-231 [12]) was 17.5%. The “fold change (FC)” value (KOPN-8 [13]) was 0.2, the “fold change (FC)” value (KOPN-8 [14]) was 0 and the EC50 (UoC-B1) was 208 nM. For the same molecule, the Activity (KOPN-8 [15]) was “Active”, the Activity (KOPN-8 [16]) was “Active” and the fold change (FC) [17] was 1. For the same molecule, the fold change (FC) (Homo sapiens [18]) was 0.6, the EC50 (BJ) was greater than 86200 nM and the Activity (MDA-MB-231 [19]) was 66.03%. The fold change (FC) [20] was 1.1, the “fold change (FC)” value (KOPN-8 [21]) was 0.2 and the “fold change (FC)” value (KOPN-8 [22]) was 0.2.
